From publication PMC9043576 (RSC Advances, 2021)
pIC50: −log10 of the molar value. “Also recorded” adds a separate entry of the source.

Assays:
[1] = tested on: high-fat diet-fed/streptozotocin (HFD/STZ) induced T2DM male albino mice; assay: Acute hypoglycemic activity, intraperitoneal glucose tolerance test; type: in vivo; details: IPGTT, diabetic mice, mean ±SD; for Blood glucose level (1 h): single dose 10 mg kg^−1, 1 h; for Blood glucose level (2 h): single dose 10 mg kg^−1, 2 h; for Blood glucose level (3 h): single dose 10 mg kg^−1, 3 h; for Blood glucose level (6 h): single dose 10 mg kg^−1, 6 h
Outline: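 Diabetic male albino mice (high-fat diet-fed/streptozotocin-induced T2DM) received a single 10 mg kg−1 dose of test compound; the IPGTT was then run. Blood glucose (mg dl−1) was read at 1, 2, 3 and 6 h. The groups were normal control, untreated STZ-diabetic control and treated animals, with n = 4 per group. Values are mean ±SD.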

[2] = tested on: normal hTERT-RPE1 cell line; assay: Cytotoxicity bioassay; type: cell-based; details: MTT
DPP-9 = DPP-9 (Homo sapiens, UniProt Q86TI2); assay: In vitro DPP-9 selectivity assay, fluorescence-based; type: biochemical
DPP-9, sequence (Q86TI2 whole entry): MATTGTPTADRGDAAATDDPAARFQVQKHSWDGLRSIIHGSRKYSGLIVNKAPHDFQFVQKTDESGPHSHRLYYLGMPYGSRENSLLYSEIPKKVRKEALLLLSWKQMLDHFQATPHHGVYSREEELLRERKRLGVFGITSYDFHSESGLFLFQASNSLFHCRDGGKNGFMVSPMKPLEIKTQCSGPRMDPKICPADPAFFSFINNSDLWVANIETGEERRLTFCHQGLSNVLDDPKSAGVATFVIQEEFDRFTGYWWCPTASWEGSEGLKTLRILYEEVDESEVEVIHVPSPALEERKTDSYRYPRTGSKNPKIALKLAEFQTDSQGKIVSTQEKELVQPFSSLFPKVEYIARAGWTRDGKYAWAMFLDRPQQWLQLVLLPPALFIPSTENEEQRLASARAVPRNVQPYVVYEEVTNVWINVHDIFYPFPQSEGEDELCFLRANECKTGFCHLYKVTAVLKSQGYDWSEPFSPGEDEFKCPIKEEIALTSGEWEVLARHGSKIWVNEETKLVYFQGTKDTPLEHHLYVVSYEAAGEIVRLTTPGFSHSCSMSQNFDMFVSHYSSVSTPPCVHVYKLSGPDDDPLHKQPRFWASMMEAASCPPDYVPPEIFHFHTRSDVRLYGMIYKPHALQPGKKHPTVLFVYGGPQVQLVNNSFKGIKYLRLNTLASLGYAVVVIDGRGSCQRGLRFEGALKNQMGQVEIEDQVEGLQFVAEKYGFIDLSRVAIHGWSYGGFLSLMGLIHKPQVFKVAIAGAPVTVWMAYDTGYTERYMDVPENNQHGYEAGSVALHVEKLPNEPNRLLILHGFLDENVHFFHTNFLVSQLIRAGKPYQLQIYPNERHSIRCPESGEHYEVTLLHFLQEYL

DPP-8 = DPP-8 (Homo sapiens, UniProt Q6V1X1); assay: In vitro DPP-8 selectivity assay, fluorescence-based; type: biochemical
DPP-8, sequence (Q6V1X1 whole entry): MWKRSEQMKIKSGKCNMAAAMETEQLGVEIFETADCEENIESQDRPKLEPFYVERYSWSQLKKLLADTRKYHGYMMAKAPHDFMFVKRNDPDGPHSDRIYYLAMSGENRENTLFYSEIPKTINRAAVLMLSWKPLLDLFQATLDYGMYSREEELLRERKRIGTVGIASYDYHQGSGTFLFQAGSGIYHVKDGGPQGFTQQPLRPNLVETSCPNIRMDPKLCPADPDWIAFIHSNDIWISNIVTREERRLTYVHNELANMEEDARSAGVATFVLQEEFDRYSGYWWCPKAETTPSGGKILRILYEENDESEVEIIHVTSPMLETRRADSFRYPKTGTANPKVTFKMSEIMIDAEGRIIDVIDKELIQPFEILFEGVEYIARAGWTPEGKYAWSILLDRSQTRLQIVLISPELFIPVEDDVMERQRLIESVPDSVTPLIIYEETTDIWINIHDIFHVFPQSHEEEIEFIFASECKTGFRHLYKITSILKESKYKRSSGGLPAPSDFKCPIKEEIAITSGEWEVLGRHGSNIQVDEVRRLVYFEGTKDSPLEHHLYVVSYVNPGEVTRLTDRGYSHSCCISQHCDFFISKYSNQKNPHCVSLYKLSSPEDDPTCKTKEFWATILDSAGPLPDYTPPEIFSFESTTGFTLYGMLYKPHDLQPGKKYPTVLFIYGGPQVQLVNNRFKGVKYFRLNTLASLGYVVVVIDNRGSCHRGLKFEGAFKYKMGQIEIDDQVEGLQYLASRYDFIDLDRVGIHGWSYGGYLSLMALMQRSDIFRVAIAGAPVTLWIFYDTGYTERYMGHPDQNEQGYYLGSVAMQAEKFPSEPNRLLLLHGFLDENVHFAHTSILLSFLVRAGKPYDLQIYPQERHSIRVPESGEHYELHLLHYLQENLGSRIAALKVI

DPP-4 = DPP-4 (Homo sapiens, UniProt P27487); assay: biochemical; type: biochemical; details: for DPP-4 suppression activity (in words): human recombinant DPP-4; for pIC50: Experimental PIC50, pIC50 = −log IC50, QSAR training set
DPP-4, sequence (P27487 whole entry): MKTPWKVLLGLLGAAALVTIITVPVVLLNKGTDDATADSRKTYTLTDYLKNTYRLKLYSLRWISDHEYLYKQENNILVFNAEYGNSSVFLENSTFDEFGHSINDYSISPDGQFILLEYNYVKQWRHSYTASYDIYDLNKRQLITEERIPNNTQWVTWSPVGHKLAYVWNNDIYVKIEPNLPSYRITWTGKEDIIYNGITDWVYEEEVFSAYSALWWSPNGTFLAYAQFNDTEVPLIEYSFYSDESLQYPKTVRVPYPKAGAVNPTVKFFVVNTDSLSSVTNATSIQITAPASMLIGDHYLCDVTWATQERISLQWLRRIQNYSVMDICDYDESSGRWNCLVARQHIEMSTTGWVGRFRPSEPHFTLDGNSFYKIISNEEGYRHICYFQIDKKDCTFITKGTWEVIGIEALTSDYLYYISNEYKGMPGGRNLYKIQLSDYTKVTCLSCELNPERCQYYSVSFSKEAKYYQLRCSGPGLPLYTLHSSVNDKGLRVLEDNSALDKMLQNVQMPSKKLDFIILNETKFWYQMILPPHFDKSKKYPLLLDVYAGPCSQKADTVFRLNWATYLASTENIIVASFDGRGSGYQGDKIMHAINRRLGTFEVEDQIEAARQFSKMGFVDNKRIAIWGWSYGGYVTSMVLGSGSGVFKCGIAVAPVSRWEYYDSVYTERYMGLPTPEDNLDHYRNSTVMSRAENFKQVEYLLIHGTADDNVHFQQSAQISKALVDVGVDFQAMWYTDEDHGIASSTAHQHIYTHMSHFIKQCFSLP

Compound	Blood glucose level (1 h) [1]	Blood glucose level (2 h) [1]	Blood glucose level (3 h) [1]	Blood glucose level (6 h) [1]	Inhibition% of normal hTERT-RPE1 cells [2]	pIC50 (DPP-9)	pIC50 (DPP-8)	selectivity towards DPP-4 inhibition over DPP-8/9 (DPP-8; DPP-4 versus DPP-8/9)	DPP-4 suppression activity (in words) (DPP-4)	folds more potent DPP-4 inhibitory effect than Linagliptin (DPP-4)	pIC50 (DPP-4)
Cn1c(=O)c(=O)n(C)c2cc(S(=O)(=O)NNC(=O)NC(=O)c3ccccc3)ccc21 [Compound 10c, N-Benzoyl-2-((1,4-dimethyl-2,3-dioxo-1,2,3,4-tetrahydroquinoxalin-6-yl)sulfonyl)hydrazine-1-carboxamide]	225.65 ± 3.85 mg/dL	155.33 ± 2.78 mg/dL	137.34 ± 9.48 mg/dL	104.08 ± 3.35 mg/dL	–	–	–	–	–	–	–
Cn1c(=O)c(=O)n(C)c2cc(S(=O)(=O)Nc3ccc(C(=O)O)cc3)ccc21 [Compound 6c, 4-(1,4-Dimethyl-2,3-dioxo-1,2,3,4-tetrahydroquinoxaline-6-sulfonamido)benzoic acid]	220.59 ± 5.12 mg/dL	125.31 ± 3.47 mg/dL	90.68 ± 3.45 mg/dL	90.06 ± 7.25 mg/dL	–	–	–	–	–	–	–
CC(=O)NNS(=O)(=O)c1ccc2c(c1)n(C)c(=O)c(=O)n2C [Compound 9a, N′-Acetyl-1,4-dimethyl-2,3-dioxo-1,2,3,4-tetrahydroquinoxaline-6-sulfonohydrazide]	237.40 ± 3.15 mg/dL	115.11 ± 4.25 mg/dL	97.12 ± 8.37 mg/dL	85.23 ± 1.69 mg/dL	20%	< 4.00	< 4.00	> 1000 folds	–	–	–
Cn1c(=O)c(=O)n(C)c2cc(S(=O)(=O)Nc3ccccc3S)ccc21 [Compound 6f, N-(2-Mercaptophenyl)-1,4-dimethyl-2,3-dioxo-1,2,3,4-tetrahydroquinoxaline-6-sulfonamide]	218.00 ± 4.26 mg/dL	118.07 ± 8.21 mg/dL	97.09 ± 6.39 mg/dL	93.25 ± 7.49 mg/dL	–	–	–	–	–	–	–
Cn1c(=O)c(=O)n(C)c2cc(S(=O)(=O)NNC(=O)NCc3ccccc3)ccc21 [Compound 10b, N-Benzyl-2-((1,4-dimethyl-2,3-dioxo-1,2,3,4-tetrahydroquinoxalin-6-yl)sulfonyl)hydrazine-1-carboxamide]	228.71 ± 3.85 mg/dL	120.09 ± 3.35 mg/dL	90.66 ± 5.35 mg/dL	85.66 ± 4.10 mg/dL	–	–	–	–	–	–	–
COc1ccc(NC(=S)NNS(=O)(=O)c2ccc3c(c2)n(C)c(=O)c(=O)n3C)cc1 [Compound 10h, 2-((1,4-Dimethyl-2,3-dioxo-1,2,3,4-tetrahydroquinoxalin-6-yl)sulfonyl)-N-(4-methoxyphenyl)hydrazine-1-carbothioamide]	–	–	–	–	–	–	–	–	inactive; also recorded: completely lost the activity	–	–
Cn1c(=O)c(=O)n(C)c2cc(S(=O)(=O)Nc3ccc(F)cc3)ccc21 [Compound 6d, N-(4-Fluorophenyl)-1,4-dimethyl-2,3-dioxo-1,2,3,4-tetrahydroquinoxaline-6-sulfonamide]	226.33 ± 6.34 mg/dL	120.08 ± 4.11 mg/dL	99.33 ± 1.29 mg/dL	93.33 ± 6.11 mg/dL	–	–	–	–	–	–	–
Cn1c(=O)c(=O)n(C)c2cc(S(=O)(=O)Nc3nccs3)ccc21 [Compound 6a, 1,4-Dimethyl-2,3-dioxo-N-(thiazol-2-yl)-1,2,3,4-tetrahydroquinoxaline-6-sulfonamide]	–	–	–	–	–	–	–	–	inactive; also recorded: completely lost	–	–
CC#CCn1c(N2CCC[C@@H](N)C2)nc2c1c(=O)n(Cc1nc(C)c3ccccc3n1)c(=O)n2C [Linagliptin, reference compound]	220.01 ± 3.85 mg/dL	120.89 ± 1.76 mg/dL	85.11 ± 2.39 mg/dL	85.00 ± 5.15 mg/dL	–	–	–	–	–	–	–
Cn1c(=O)c(=O)n(C)c2cc(S(=O)(=O)NNC(=O)c3ccccc3)ccc21 [Compound 9c, N′-Benzoyl-1,4-dimethyl-2,3-dioxo-1,2,3,4-tetrahydroquinoxaline-6-sulfonohydrazide]	235.40 ± 3.85 mg/dL	120.11 ± 2.35 mg/dL	96.68 ± 4.25 mg/dL	80.16 ± 5.01 mg/dL	–	–	–	–	–	–	–
CC(=O)c1ccc(NS(=O)(=O)c2ccc3c(c2)n(C)c(=O)c(=O)n3C)cc1 [Compound 6b, N-(4-Acetylphenyl)-1,4-dimethyl-2,3-dioxo-1,2,3,4-tetrahydroquinoxaline-6-sulfonamide]	235.64 ± 4.25 mg/dL	127.33 ± 7.15 mg/dL	95.67 ± 6.21 mg/dL	96.24 ± 4.29 mg/dL	–	–	–	–	–	–	–
Cn1c(=O)c(=O)n(C)c2cc(S(=O)(=O)NNC(=O)CCl)ccc21 [Compound 9b, N′-(2-Chloroacetyl)-1,4-dimethyl-2,3-dioxo-1,2,3,4-tetrahydroquinoxaline-6-sulfono hydrazide]	223.89 ± 3.85 mg/dL	118.12 ± 5.95 mg/dL	89.12 ± 4.21 mg/dL	85.25 ± 2.12 mg/dL	–	–	–	–	–	–	–
Cn1c(=O)c(=O)n(C)c2cc(S(=O)(=O)NNC(=O)Nc3ccc(Cl)cc3)ccc21 [Compound 10d, N-(4-Chlorophenyl)-2-((1,4-dimethyl-2,3-dioxo-1,2,3,4-tetrahydroquinoxalin-6-yl)sulfonyl)hydrazine-1-carboxamide]	–	–	–	–	–	–	–	–	inactive; also recorded: completely lost the activity	–	–
Cn1c(=O)c(=O)n(C)c2cc(S(=O)(=O)Nc3ccc(S(N)(=O)=O)cc3)ccc21 [Compound 7a, 1,4-Dimethyl-2,3-dioxo-N-(4-sulfamoylphenyl)-1,2,3,4-tetrahydroquinoxaline-6-sulfonamide]	251.29 ± 2.80 mg/dL	138.16 ± 9.23 mg/dL	122.08 ± 3.31 mg/dL	99.25 ± 4.35 mg/dL	–	–	–	–	–	1.2–1.6 folds	9.21
Cn1c(=O)c(=O)n(C)c2cc(S(=O)(=O)Nc3ccc(Br)cc3)ccc21 [Compound 6e, N-(4-Bromophenyl)-1,4-dimethyl-2,3-dioxo-1,2,3,4-tetrahydroquinoxaline-6-sulfonamide]	222.09 ± 4.85 mg/dL	125.04 ± 3.26 mg/dL	95.28 ± 4.55 mg/dL	92.17 ± 8.45 mg/dL	–	–	–	–	–	–	9.14
Cn1c(=O)c(=O)n(C)c2cc(S(=O)(=O)NNC(=S)NC3CCCCC3)ccc21 [Compound 10f, N-Cyclohexyl-2-((1,4-dimethyl-2,3-dioxo-1,2,3,4-tetrahydroquinoxalin-6-yl)sulfonyl)hydrazine-1-carbothioamide]	237.33 ± 3.85 mg/dL	127.33 ± 4.23 mg/dL	100.06 ± 6.29 mg/dL	89.66 ± 2.27 mg/dL	–	–	–	–	–	–	–
